Series [1] deals with Brain. The experiment in a line: Drug distribution in brain of C57BL/6J mouse bearing mouse B16F0 cells at 18 to 20 MBq, iv measured over 72 hrs by SPECT imaging study. Particulars: in vivo; call rule not given here. Type of series: ADME, organism-based. The gist of the method: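 Female C57BL/6J mice bearing s.c. B16F0 tumors (11 days growth) received 18−20 MBq in 100 μL via lateral tail vein (n = 3). Isoflurane anesthesia (5% induction, 2−2.5% maintenance) on a 37 °C heating pad. Planar γ-camera imaging at 10−60 min (5 min frames), 3 and 6 h, 24, 48 and 72 h. Radioactivity localization assessed visually.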

In series [2] the test system is Liver. As to the kind of experiment: Biodistribution in liver of C57BL/6J mouse bearing mouse B16F0 cells at 0.37 to 1.85 MBq, iv after 3 hrs by gamma counting method. It counts as ADME, organism-based. Particulars: in vivo. The essentials:
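Female C57BL/6J mice (5−6 weeks), s.c. inoculated on left flank with 3 × 10^5 B16F0 cells in Ca2+/Mg2+-free PBS, used 11 days later (tumors 2−12 mm). Radiotracer given via tail vein in 100 μL (~0.37 MBq for 1−24 h, 1.85 MBq for 48 h). Organs dissected, weighed, γ-counted, decay corrected. Expressed as % ID/g against injected-dose dilutions. Mean ± SEM, n = 5.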

Molecules are shown by their SMILES.

Consider four molecules from ChEMBL document CHEMBL3588831, “Synthesis and in Vivo Evaluation of [123I]Melanin-Targeted Agents” (J Med Chem, 2015).

Regarding `O=C(CN1Cc2ccccc2C1=O)N1C[C@H]2CN(Cc3ccc([123I])cc3)C[C@H]2C1`, the Drug uptake entry is “Not Active” in series [1] and 5.6 % ID/g in series [2].

As for `O=C(c1ccc2c(n1)NCCC2)N1CCN(Cc2ccc([123I])cc2)CC1`, the Drug uptake entry is “Not Active” in series [1] and 13.2 % ID/g in series [2].

Regarding `O=C(c1ccc2cccnc2n1)N1CCN(Cc2ccc([123I])cc2)CC1`, the results for the Drug uptake result in series [1] and in series [2] were “Not Active” and 13.4 % ID/g, respectively.

Regarding `O=C(CN1Cc2ccccc2C1=O)NC1CCN(Cc2ccc([123I])cc2)CC1`, the Drug uptake result was “Not Active” in series [1] and 38.8 % ID/g in series [2].
